Experimental data as given in ChEMBL document CHEMBL3627671, “Novel derivatives of nitro-substituted salicylic acids: Synthesis, antimicrobial activity and cytotoxicity” (Bioorg Med Chem, 2015).
≈ marks a conversion by molar mass, not a printed value.

How the values were obtained:
Assay type in all cases: functional
[1] = test system: Mycobacterium tuberculosis; test: Antimycobacterial activity against Mycobacterium tuberculosis H37Rv 331/88 after 14 days; conditions: H37Rv 331/88, 336 h
[2] = test system: Mycobacterium tuberculosis; test: Antimycobacterial activity against Mycobacterium tuberculosis H37Rv 331/88 after 21 days; conditions: H37Rv 331/88, 504 h
Mycobacterium avium [3] = test: Antimycobacterial activity against Mycobacterium avium 330/80 after 14 days; conditions: 330/80, 336 h
Mycobacterium avium [4] = test: Antimycobacterial activity against Mycobacterium avium 330/80 after 21 days; conditions: 330/80, 504 h
Mycobacterium kansasii [5] = test: Antimycobacterial activity against Mycobacterium kansasii 235/80 after 7 days; conditions: 235/80, 168 h
Outline: (§1)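 Šula's semisynthetic medium micromethod at 37 °C, read after 7, 14 and 21 days. The 1.0 McFarland suspension was diluted 10^-4. MIC determined. 6509/96 is a clinical isolate.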

Mycobacterium kansasii [6] = test: Antimycobacterial activity against Mycobacterium kansasii 235/80 after 14 days; conditions: 235/80, 336 h; outline: as §1
Mycobacterium kansasii [7] = test: Antimycobacterial activity against Mycobacterium kansasii 235/80 after 21 days; conditions: 235/80, 504 h; outline: as §1
Mycobacterium kansasii [8] = test: Antimycobacterial activity against Mycobacterium kansasii 6509/96 after 7 days; conditions: 6509/96, 168 h; outline: as §1
Mycobacterium kansasii [9] = test: Antimycobacterial activity against Mycobacterium kansasii 6509/96 after 14 days; conditions: 6509/96, 336 h; outline: as §1
Mycobacterium kansasii [10] = test: Antimycobacterial activity against Mycobacterium kansasii 6509/96 after 21 days; conditions: 6509/96, 504 h; outline: as §1
Staphylococcus aureus [11] = test: Antibacterial activity against Staphylococcus aureus CCM 4516/08 after 24 hrs by microdilution broth method; conditions: CCM 4516/08, 24 h
Staphylococcus aureus [12] = test: Antibacterial activity against Staphylococcus aureus CCM 4516/08 after 48 hrs by microdilution broth method; conditions: CCM 4516/08, 48 h
Staphylococcus aureus [13] = test: Antibacterial activity against methicillin-resistant Staphylococcus aureus H 5996/08 after 24 hrs by microdilution broth method; conditions: H 5996/08, 24 h
Staphylococcus aureus [14] = test: Antibacterial activity against methicillin-resistant Staphylococcus aureus H 5996/08 after 48 hrs by microdilution broth method; conditions: H 5996/08, 48 h
[15] = test system: Staphylococcus epidermidis; test: Antibacterial activity against Staphylococcus epidermidis H 6966/08 after 24 hrs by microdilution broth method; conditions: H 6966/08, 24 h
Outline: (§2)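 Mueller-Hinton broth microdilution (modified M07-A07), pH 7.4 (±0.2). Compounds dissolved in DMSO, tested at final 500 to 0.49 µmol/L. Inoculum in sterile water matched to 0.5 McFarland. Incubated in the dark, humid atmosphere, 35 °C, read at 24 and 48 h visually and at 540 nm. MIC taken as ≥95% growth reduction (IC95) versus control.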

[16] = test system: Staphylococcus epidermidis; test: Antibacterial activity against Staphylococcus epidermidis H 6966/08 after 48 hrs by microdilution broth method; conditions: H 6966/08, 48 h; outline: as §2
Enterococcus sp. [17] = test: Antibacterial activity against Enterococcus sp. J 14365/08 after 24 hrs by microdilution broth method; conditions: J 14365/08, 24 h; outline: as §2
Enterococcus sp. [18] = test: Antibacterial activity against Enterococcus sp. J 14365/08 after 48 hrs by microdilution broth method; conditions: J 14365/08, 48 h; outline: as §2
Escherichia coli [19] = test: Antibacterial activity against Escherichia coli CCM4517 after 24 hrs by microdilution broth method; conditions: CCM4517, 24 h; outline: as §2
Escherichia coli [20] = test: Antibacterial activity against Escherichia coli CCM4517 after 48 hrs by microdilution broth method; conditions: CCM4517, 48 h; outline: as §2
Klebsiella pneumoniae [21] = test: Antibacterial activity against Klebsiella pneumoniae D 11750/08 after 24 hrs by microdilution broth method; conditions: D 11750/08, 24 h; outline: as §2
Klebsiella pneumoniae [22] = test: Antibacterial activity against Klebsiella pneumoniae D 11750/08 after 48 hrs by microdilution broth method; conditions: D 11750/08, 48 h; outline: as §2
Klebsiella pneumoniae [23] = test: Antibacterial activity against ESBL-positive Klebsiella pneumoniae J 14368/08 after 24 hrs by microdilution broth method; conditions: J 14368/08, 24 h; outline: as §2
Klebsiella pneumoniae [24] = test: Antibacterial activity against ESBL-positive Klebsiella pneumoniae J 14368/08 after 48 hrs by microdilution broth method; conditions: J 14368/08, 48 h; outline: as §2
Pseudomonas aeruginosa [25] = test: Antibacterial activity against Pseudomonas aeruginosa CCM 1961 after 24 hrs by microdilution broth method; conditions: CCM 1961, 24 h; outline: as §2
Pseudomonas aeruginosa [26] = test: Antibacterial activity against Pseudomonas aeruginosa CCM 1961 after 48 hrs by microdilution broth method; conditions: CCM 1961, 48 h; outline: as §2
Candida albicans [27] = test: Antifungal activity against Candida albicans ATCC 44859 after 24 hrs by microdilution broth method; conditions: ATCC 44859, 24 h
Outline: (§3)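 CLSI M27-A3 broth microdilution in RPMI 1640 with glutamine, buffered to pH 7.0 with MOPS; DMSO diluent. Yeast inoculum 5 × 10^3 ± 0.2 CFU/mL. Moulds grown on Sabouraud agar 3–10 days before spore harvest, final inoculum 0.5-5 × 10^4 CFU/mL, checked in a Bürker chamber. Incubated dark, humid, 35 °C, read at 24 and 48 h visually and at 540 nm. MIC taken as ≥80% (yeasts) or ≥50% (filamentous) growth reduction versus control.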

Candida albicans [28] = test: Antifungal activity against Candida albicans ATCC 44859 after 48 hrs by microdilution broth method; conditions: ATCC 44859, 48 h; outline: as §3
Candida tropicalis [29] = test: Antifungal activity against Candida tropicalis 156 after 24 hrs by microdilution broth method; conditions: Candida tropicalis, 156, 24 h; outline: as §3
Candida tropicalis [30] = test: Antifungal activity against Candida tropicalis 156 after 48 hrs by microdilution broth method; conditions: Candida tropicalis, 156, 48 h; outline: as §3
Pichia kudriavzevii [31] = test: Antifungal activity against Candida krusei E28 after 24 hrs by microdilution broth method; conditions: E28, 24 h; outline: as §3
Pichia kudriavzevii [32] = test: Antifungal activity against Candida krusei E28 after 48 hrs by microdilution broth method; conditions: E28, 48 h; outline: as §3
Nakaseomyces glabratus [33] = test: Antifungal activity against Candida glabrata 20/I after 24 hrs by microdilution broth method; outline: as §3
Nakaseomyces glabratus [34] = test: Antifungal activity against Candida glabrata 20/I after 48 hrs by microdilution broth method; outline: as §3
Trichosporon asahii [35] = test: Antifungal activity against Trichosporon asahii 1188 after 24 hrs by microdilution broth method; conditions: Trichosporon asahii, 1188, 24 h; outline: as §3
Trichosporon asahii [36] = test: Antifungal activity against Trichosporon asahii 1188 after 48 hrs by microdilution broth method; conditions: Trichosporon asahii, 1188, 48 h; outline: as §3
Aspergillus fumigatus [37] = test: Antifungal activity against Aspergillus fumigatus 231 after 24 hrs by microdilution broth method; conditions: Aspergillus fumigatus, 231, 24 h; outline: as §3
Aspergillus fumigatus [38] = test: Antifungal activity against Aspergillus fumigatus 231 after 48 hrs by microdilution broth method; conditions: Aspergillus fumigatus, 231, 48 h; outline: as §3
Lichtheimia corymbifera [39] = test: Antifungal activity against Absidia corymbifera 272 after 24 hrs by microdilution broth method; conditions: Lichtheimia corymbifera, 272, 24 h; outline: as §3
Lichtheimia corymbifera [40] = test: Antifungal activity against Absidia corymbifera 272 after 48 hrs by microdilution broth method; conditions: Lichtheimia corymbifera, 272, 48 h; outline: as §3
[41] = test system: Trichophyton mentagrophytes; test: Antifungal activity against Trichophyton mentagrophytes 445 after 24 hrs by microdilution broth method; conditions: Trichophyton mentagrophytes, 445, 24 h
[42] = test system: Trichophyton mentagrophytes; test: Antifungal activity against Trichophyton mentagrophytes 445 after 48 hrs by microdilution broth method; conditions: Trichophyton mentagrophytes, 445, 48 h

## O=C(Nc1cccc(F)c1)c1cc([N+](=O)[O-])ccc1O
[1]
  MIC: 16 µM (≈ 4.42 µg/mL)
[2]
  MIC: 32 µM (≈ 8.84 µg/mL)
Mycobacterium avium [3]
  MIC: 125 µM (≈ 34.5 µg/mL)
Mycobacterium avium [4]
  MIC: 125 µM (≈ 34.5 µg/mL)
Mycobacterium kansasii [5]
  MIC: 16 µM (≈ 4.42 µg/mL)
Mycobacterium kansasii [6]
  MIC: 62.5 µM (≈ 17.3 µg/mL)
Mycobacterium kansasii [7]
  MIC: 62.5 µM (≈ 17.3 µg/mL)
Mycobacterium kansasii [8]
  MIC: 32 µM (≈ 8.84 µg/mL)
Mycobacterium kansasii [9]
  MIC: 62.5 µM (≈ 17.3 µg/mL)
Mycobacterium kansasii [10]
  MIC: 62.5 µM (≈ 17.3 µg/mL)
Staphylococcus aureus [11]
  MIC: 125 µM (≈ 34.5 µg/mL)
Staphylococcus aureus [12]
  MIC: 125 µM (≈ 34.5 µg/mL)
Staphylococcus aureus [13]
  MIC: 125 µM (≈ 34.5 µg/mL)
Staphylococcus aureus [14]
  MIC: 125 µM (≈ 34.5 µg/mL)
[15]
  MIC: 125 µM (≈ 34.5 µg/mL)
[16]
  MIC: 250 µM (≈ 69.1 µg/mL)
Enterococcus sp. [17]
  MIC: > 500 µM
Enterococcus sp. [18]
  MIC: > 500 µM
Escherichia coli [19]
  MIC: > 500 µM
Escherichia coli [20]
  MIC: > 500 µM
Klebsiella pneumoniae [21]
  MIC: > 500 µM
Klebsiella pneumoniae [22]
  MIC: > 500 µM
Klebsiella pneumoniae [23]
  MIC: > 500 µM
Klebsiella pneumoniae [24]
  MIC: > 500 µM
Pseudomonas aeruginosa [25]
  MIC: > 500 µM
Pseudomonas aeruginosa [26]
  MIC: > 500 µM
Candida albicans [27]
  MIC: > 500 µM
Candida albicans [28]
  MIC: > 500 µM
Candida tropicalis [29]
  MIC: > 500 µM
Candida tropicalis [30]
  MIC: > 500 µM
Pichia kudriavzevii [31]
  MIC: > 500 µM
Pichia kudriavzevii [32]
  MIC: > 500 µM
Nakaseomyces glabratus [33]
  MIC: > 500 µM
Nakaseomyces glabratus [34]
  MIC: > 500 µM
Trichosporon asahii [35]
  MIC: > 500 µM
Trichosporon asahii [36]
  MIC: > 500 µM
Aspergillus fumigatus [37]
  MIC: > 500 µM
Aspergillus fumigatus [38]
  MIC: > 500 µM
Lichtheimia corymbifera [39]
  MIC: > 500 µM
Lichtheimia corymbifera [40]
  MIC: > 500 µM
[41]
  MIC: 500 µM (≈ 138 µg/mL)
[42]
  MIC: 500 µM (≈ 138 µg/mL)

## O=C(Nc1cccc(Cl)c1)c1ccc([N+](=O)[O-])cc1O
[1]
  MIC: 8 µM (≈ 2.34 µg/mL)
[2]
  MIC: 16 µM (≈ 4.68 µg/mL)
Mycobacterium avium [3]
  MIC: 32 µM (≈ 9.37 µg/mL)
Mycobacterium avium [4]
  MIC: 62.5 µM (≈ 18.3 µg/mL)
Mycobacterium kansasii [5]
  MIC: 8 µM (≈ 2.34 µg/mL)
Mycobacterium kansasii [6]
  MIC: 16 µM (≈ 4.68 µg/mL)
Mycobacterium kansasii [7]
  MIC: 16 µM (≈ 4.68 µg/mL)
Mycobacterium kansasii [8]
  MIC: 16 µM (≈ 4.68 µg/mL)
Mycobacterium kansasii [9]
  MIC: 16 µM (≈ 4.68 µg/mL)
Mycobacterium kansasii [10]
  MIC: 16 µM (≈ 4.68 µg/mL)
Staphylococcus aureus [11]
  MIC: 7.81 µM (≈ 2.29 µg/mL)
Staphylococcus aureus [12]
  MIC: 15.6 µM (≈ 4.57 µg/mL)
Staphylococcus aureus [13]
  MIC: 7.81 µM (≈ 2.29 µg/mL)
Staphylococcus aureus [14]
  MIC: 15.6 µM (≈ 4.57 µg/mL)
[15]
  MIC: 7.81 µM (≈ 2.29 µg/mL)
[16]
  MIC: 15.6 µM (≈ 4.57 µg/mL)
Enterococcus sp. [17]
  MIC: 500 µM (≈ 146 µg/mL)
Enterococcus sp. [18]
  MIC: > 500 µM
Escherichia coli [19]
  MIC: > 500 µM
Escherichia coli [20]
  MIC: > 500 µM
Klebsiella pneumoniae [21]
  MIC: > 500 µM
Klebsiella pneumoniae [22]
  MIC: > 500 µM
Klebsiella pneumoniae [23]
  MIC: > 500 µM
Klebsiella pneumoniae [24]
  MIC: > 500 µM
Pseudomonas aeruginosa [25]
  MIC: > 500 µM
Pseudomonas aeruginosa [26]
  MIC: > 500 µM
Candida albicans [27]
  MIC: > 500 µM
Candida albicans [28]
  MIC: > 500 µM
Candida tropicalis [29]
  MIC: > 500 µM
Candida tropicalis [30]
  MIC: > 500 µM
Pichia kudriavzevii [31]
  MIC: 62.5 µM (≈ 18.3 µg/mL)
Pichia kudriavzevii [32]
  MIC: 125 µM (≈ 36.6 µg/mL)
Nakaseomyces glabratus [33]
  MIC: > 500 µM
Nakaseomyces glabratus [34]
  MIC: > 500 µM
Trichosporon asahii [35]
  MIC: 62.5 µM (≈ 18.3 µg/mL)
Trichosporon asahii [36]
  MIC: 125 µM (≈ 36.6 µg/mL)
Aspergillus fumigatus [37]
  MIC: 62.5 µM (≈ 18.3 µg/mL)
Aspergillus fumigatus [38]
  MIC: 125 µM (≈ 36.6 µg/mL)
Lichtheimia corymbifera [39]
  MIC: 62.5 µM (≈ 18.3 µg/mL)
Lichtheimia corymbifera [40]
  MIC: 250 µM (≈ 73.2 µg/mL)
[41]
  MIC: 62.5 µM (≈ 18.3 µg/mL)
[42]
  MIC: 62.5 µM (≈ 18.3 µg/mL)
